thrombin 1536: inhibitors of human thrombin. 0.26% of 220,000 active. alpha-thrombin, Boc-VPR-AMC fluorogenic substrate cleavage. inhibition, % at 5 µM. P00734;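 active = inhibition at or above 40%; inactive = inhibition below 40%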;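 also: 0% = enzyme with no compound and 100% = wells without enzyme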
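Test system: human alpha-thrombin; medium: pH 7.5 Tris-saline with Tween 20; times: reaction at room temperature; signal: AMC fluorescence at 355 nm excitation and 460 nm emission; also added: Boc-VPR-AMC substrate, 15 µM final; dosing: one concentration per compound, 5 µM, with 0.2% DMSO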
FXIIa inh 1536: blocks human coagulation factor XIIa protease activity | purified FXIIa, Boc-QGR-AMC fluorogenic substrate, 2 h | P00748 | AID 800 | inhibition, % at 5 µM | 0.3% of 220,000 active; in the data active = inhibition above about 40%;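 also: 0% = enzyme with no compound and 100% = blank without enzyme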
FXIa inh 1536: factor XIa (human) inhibition | 0.14% of 220,000 active | purified FXIa, Boc-Glu-Ala-Arg-AMC fluorogenic substrate | inhibition, % at 5 µM | P03951;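 active = inhibition of at least 40%; inactive = inhibition below 40%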;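 also: fluorescence of freed AMC excited at 355 nm; 0% = enzyme without compound and 100% = no enzyme blank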
hK5 inh: blocks human kallikrein 5 protease activity | AID 873 | inhibition, % at 5 µM | 0.59% of 210,000 active | recombinant hK5, fluorogenic AMC substrate cleavage | Q9Y337;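 active = inhibition of 40% or more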;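 also: 0% = enzyme controls without compound and 100% = no-enzyme blanks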
Target sequence (Q9Y337 67-293 limits assumed): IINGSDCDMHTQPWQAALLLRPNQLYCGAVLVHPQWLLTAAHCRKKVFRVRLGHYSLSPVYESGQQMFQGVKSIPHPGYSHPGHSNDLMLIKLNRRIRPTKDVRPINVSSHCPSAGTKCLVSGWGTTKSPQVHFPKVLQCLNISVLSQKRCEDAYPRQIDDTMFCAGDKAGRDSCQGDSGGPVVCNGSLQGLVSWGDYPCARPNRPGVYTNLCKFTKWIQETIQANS
Wee1 degr inh: human Wee1 degradation inhibition, primary screen | 1.2% of 220,000 active | P30291 | HeLa Luc-Wee1K328M stability, luciferase luminescence; 100% = proteasome inhibitor MG132 effect | reporter increase, % at 5 µM;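 active = activation above the mean of all tested compounds plus 3 SD, set per screening run, cut at about 8.8% in these data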;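 also: cells exposed to compound for 20 h before luminescence read; 0% = DMSO alone and 100% = MG132 at 30 µM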
An asterisk follows results filed as active. Most compounds without a hit are left out; they make up all but 2.2% or so of the library.

Results for COc1ccc(-c2coc3cc(O)cc(O)c3c2=O)cc1 ?
FXIIa inh 1536: 8; FXIa inh 1536: 1; hK5 inh: -14; Wee1 degr inh: 10*

Results for CCOC(=O)c1cccc(COC(=O)c2cccc(-c3nnc(-c4ccccc4)o3)c2)c1 ?
thrombin 1536: -6; FXIIa inh 1536: 11; FXIa inh 1536: 11; hK5 inh: -12; Wee1 degr inh: 9.7*

What do the screens show for `COc1ccnc(Oc2ccccc2)c1C(=O)N/C=N/OCc1ccccc1F`?
thrombin 1536: 0; FXIIa inh 1536: 6; FXIa inh 1536: 0; Wee1 degr inh: 8

Results for COCc1cc(=O)[nH]c(SCCS(=O)(=O)c2ccc(Cl)cc2Cl)n1 ?
thrombin 1536: 2; FXIIa inh 1536: 14; FXIa inh 1536: 7; hK5 inh: 5; Wee1 degr inh: -3

What do the screens show for `COc1ccc2nc(C)cc(C(=O)O)c2c1`?
thrombin 1536: -7; FXIIa inh 1536: 3; FXIa inh 1536: -8; hK5 inh: -41; Wee1 degr inh: -4

How did Cc1cc(Nc2n[nH]c(N)c2C#N)ccc1F do in these assays?
thrombin 1536: 1; FXIIa inh 1536: 10; FXIa inh 1536: 4; Wee1 degr inh: -2

Results for Nc1nc(COc2ccc3ccccc3c2)cs1 ?
thrombin 1536: -2; FXIIa inh 1536: 16; FXIa inh 1536: 8; hK5 inh: -13; Wee1 degr inh: 9.0*

What do the screens show for `CC(=O)NN1C(=O)/C(=C\c2ccccc2)SC1=S`?
thrombin 1536: 3; FXIIa inh 1536: -1; FXIa inh 1536: -3; hK5 inh: 89*; Wee1 degr inh: -3

Results for Cc1cccc(NC(=O)c2nc[nH]c2C(=O)N[C@@H](Cc2ccccc2)C(=O)OCc2ccccc2)c1 ?
thrombin 1536: 1; FXIIa inh 1536: 8; FXIa inh 1536: 2; hK5 inh: -2

Results for CC1(C)CN(c2ccccc2)N(C(=O)c2ccc(F)cc2)C1=O ?
thrombin 1536: 74*; FXIIa inh 1536: 25; FXIa inh 1536: 15; hK5 inh: 64*; Wee1 degr inh: -1

Results for COCCCn1cn[nH]c1=S ?
thrombin 1536: -8; FXIIa inh 1536: 22; FXIa inh 1536: 28; hK5 inh: 63*; Wee1 degr inh: 0

What do the screens show for `Cc1ccc(C(C(=O)NC(C)(C)C)N(Cc2ccco2)C(=O)CCC(=O)Nc2nccs2)cc1` (stereo not given)?
Wee1 degr inh: 0

How did COc1ccccc1NC(=O)C1C2CCCCC21 (stereo not given) do in these assays?
thrombin 1536: 104*; FXIIa inh 1536: 22; FXIa inh 1536: 12; hK5 inh: 61*; Wee1 degr inh: -3

Results for O=C(Cn1nc(-c2ccc(Cl)cc2)ccc1=O)NCC1CCCO1 (stereo not given) ?
thrombin 1536: 17; FXIIa inh 1536: 16; FXIa inh 1536: 6; hK5 inh: 51*; Wee1 degr inh: -1

What do the screens show for `CN(/C=C/c1c([N+](=O)[O-])c(=O)n(C)c(=O)n1C)c1ccccc1`?
thrombin 1536: 2; FXIIa inh 1536: 10; FXIa inh 1536: 4; hK5 inh: -6; Wee1 degr inh: 9.4*

What do the screens show for `CCN1C(=O)/C(=C\c2ccco2)C(C(=O)OC)=C1C`?
thrombin 1536: 3; FXIIa inh 1536: 43*; FXIa inh 1536: 25; hK5 inh: 10; Wee1 degr inh: 3

What do the screens show for `COc1cc(/C=C(/C#N)C(=O)Nc2ccc(C)cc2)ccc1Oc1nc(Cl)ncc1F`?
thrombin 1536: 4; FXIIa inh 1536: 7; FXIa inh 1536: 11; hK5 inh: -1; Wee1 degr inh: 3

What do the screens show for `O=C(N/N=C/c1ccc(O)cc1O)/C(=C/c1ccccc1)CCO`?
thrombin 1536: -8; FXIIa inh 1536: 7; FXIa inh 1536: -3; hK5 inh: -7; Wee1 degr inh: 2

What do the screens show for `Cc1cccc(C(=O)NNC2=CC(=O)CC(C)(C)C2)c1O`?
thrombin 1536: 2; FXIIa inh 1536: 9; FXIa inh 1536: 4; hK5 inh: 2; Wee1 degr inh: 2

What do the screens show for `C#CCN1C(=O)S/C(=C/C=C/c2ccc(N(C)C)cc2)C1=O`?
thrombin 1536: -14; FXIIa inh 1536: -3; FXIa inh 1536: 0; hK5 inh: -17; Wee1 degr inh: -1
